What is called Km is the concentration of substrate that gives half-maximal velocity. As usually defined, the Vmax is the top rate of the reaction or transport when substrate is in excess.

Bounds are passed on as bounds.

The source of these data is ChEMBL document CHEMBL3526045, “Conclusive identification of the oxybutynin-hydrolyzing enzyme in human liver” (Drug Metab Dispos, 2012).

Series [1] concerns the target T1, Cocaine esterase (Homo sapiens, UniProt O00748).
T1 sequence (O00748 whole entry): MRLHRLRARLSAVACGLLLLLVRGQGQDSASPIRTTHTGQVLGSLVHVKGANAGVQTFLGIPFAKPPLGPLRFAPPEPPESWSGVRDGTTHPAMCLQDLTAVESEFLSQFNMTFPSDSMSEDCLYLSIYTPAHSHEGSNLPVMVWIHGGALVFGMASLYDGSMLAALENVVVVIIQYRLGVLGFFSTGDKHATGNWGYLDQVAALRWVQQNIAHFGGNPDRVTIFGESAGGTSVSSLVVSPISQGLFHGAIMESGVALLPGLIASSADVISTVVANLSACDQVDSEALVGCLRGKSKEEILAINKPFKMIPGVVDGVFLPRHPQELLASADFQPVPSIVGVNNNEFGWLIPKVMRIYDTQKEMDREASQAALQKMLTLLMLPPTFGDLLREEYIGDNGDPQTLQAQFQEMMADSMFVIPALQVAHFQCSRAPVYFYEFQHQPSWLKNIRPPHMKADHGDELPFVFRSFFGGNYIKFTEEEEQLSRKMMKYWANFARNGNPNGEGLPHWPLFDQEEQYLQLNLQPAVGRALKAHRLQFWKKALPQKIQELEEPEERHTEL
Briefly: Activity of human recombinant CES2 expressed in baculovirus-infected High Five insect cells assessed as enzyme-mediated compound formation formation treated with oxybutynin at 10 uM for 30 mins by HPLC analysis in presence of 10 uM CES1 inhibitor NDGA. It counts as ADME. The note with it: 0.5 h. Summed up: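 Oxybutynin (10 μM) hydrolysis to CPGA by recombinant CES2-expressing microsomes at 0.1 mg/mL final protein, in 0.05 mol/L Tris-HCl pH 7.6 at 37 °C. Inhibitor was added before a 5 min preincubation, with at most 0.2% final DMSO. Substrate addition started the reaction, which ran 30 min. It was stopped with ACN/1% formic acid plus internal standard. CPGA was quantified by LC-MS/MS in negative MRM mode, as relative activity versus control, in duplicate.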

Series [2] deals with T1, Cocaine esterase. The experiment in a line: Activity of human recombinant CES2 expressed in baculovirus-infected High Five insect cells assessed as 30 to 300 uM CES1 inhibitor procainamide-mediated inhibition of enzyme-mediated 2-cyclohexyl-2-phenylglycolic acid formation at 10 uM for 30 mins by HPLC analysis. The note with it: 0.5 h.
For series [3], the target named is T1, Cocaine esterase. Briefly: Activity of human recombinant CES2 expressed in baculovirus-infected High Five insect cells assessed as 5 uM CES2 inhibitor loperamide-mediated inhibition of enzyme-mediated 2-cyclohexyl-2-phenylglycolic acid formation at 10 uM for 30 mins by HPLC analysis. The following applies: 0.5 h.
Series [4] is described as follows: Drug metabolism in human liver microsomes. In kind it is ADME.
Series [5] in a line: Drug metabolism in human liver cytosol. It counts as ADME, tissue-based.
Series [6] relates to Liver microsome. Briefly: Drug metabolism in human liver microsomes assessed as 2-cyclohexyl-2-phenylglycolic acid formation by Michaelis-Menten equation. It counts as ADME. The essentials: (§1)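 Oxybutynin (2.5–250 μM) incubated 15 min at 37 °C in 0.05 mol/L Tris-HCl pH 7.6 after 5 min pre-incubation. Final protein: liver microsomes 0.05, liver cytosol 0.1, recombinant CES1 microsomes 0.05 mg/mL. Stopped with acetonitrile/1% formic acid plus internal standard; CPGA quantified by LC-MS/MS in negative MRM mode; duplicates. Km, Vmax from Michaelis-Menten fit; CLint = Vmax/Km.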
Background: Liver microsomes are a subcellular fraction often used to study metabolism.

Series [7] has as its system Liver cytosol. Briefly: Drug metabolism in human liver cytosol assessed as 2-cyclohexyl-2-phenylglycolic acid formation by Michaelis-Menten equation. It counts as ADME, tissue-based. The essentials: as §1
Series [8] is described as follows: Activity of human recombinant CES1b/CES1A1 expressed in baculovirus-infected High Five insect cells assessed as enzyme-mediated 2-cyclohexyl-2-phenylglycolic acid formation by Michaelis-Menten equation. It counts as ADME. Summed up: as §1
In series [9] the test system is Liver microsome. Briefly: Drug metabolism in human liver microsomes assessed as 2-cyclohexyl-2-phenylglycolic acid formation per mg of protein by Michaelis-Menten equation. In kind it is ADME. Summed up:
as §1

Series [10] has as its system Liver cytosol. The experiment in a line: Drug metabolism in human liver cytosol assessed as 2-cyclohexyl-2-phenylglycolic acid formation per mg of protein by Michaelis-Menten equation. In kind it is ADME, tissue-based. Summed up:
as §1

A short description of series [11]: Activity of human recombinant CES1b/CES1A1 expressed in baculovirus-infected High Five insect cells assessed as enzyme-mediated 2-cyclohexyl-2-phenylglycolic acid formation per mg of protein by Michaelis-Menten equation. In kind it is ADME. The essentials: as §1
Series [12] concerns the target T1, Cocaine esterase. Briefly: Activity of human recombinant CES2 expressed in baculovirus-infected High Five insect cells assessed as enzyme-mediated 2-cyclohexyl-2-phenylglycolic acid formation per mg of protein by Michaelis-Menten equation. In kind it is ADME.
For series [13], the system named is Liver microsome. Briefly: Intrinsic clearance in human liver microsomes assessed as 2-cyclohexyl-2-phenylglycolic acid formation per mg of protein by Michaelis-Menten equation. It counts as ADME. Summed up: as §1
In series [14] the test system is Liver cytosol. The experiment in a line: Intrinsic clearance in human liver cytosol assessed as 2-cyclohexyl-2-phenylglycolic acid formation per mg of protein by Michaelis-Menten equation. It counts as ADME, tissue-based. The essentials:
as §1

Series [15] is described as follows: Activity of human recombinant CES1b/CES1A1 expressed in baculovirus-infected High Five insect cells assessed as intrinsic clearance for enzyme-mediated 2-cyclohexyl-2-phenylglycolic acid formation per mg of protein by Michaelis-Menten equation. In kind it is ADME. Summed up:
as §1

The target in series [16] is T1, Cocaine esterase. The experiment in a line: Activity of human recombinant CES2 expressed in baculovirus-infected High Five insect cells assessed as intrinsic clearance for enzyme-mediated 2-cyclohexyl-2-phenylglycolic acid formation per mg of protein by Michaelis-Menten equation. In kind it is ADME.
Series [17] addresses T1, Cocaine esterase. Briefly: Activity of human recombinant CES2 expressed in baculovirus-infected High Five insect cells assessed as 5 uM CES1 inhibitor clopidogrel-mediated inhibition of enzyme-mediated 2-cyclohexyl-2-phenylglycolic acid formation at 10 uM for 30 mins by HPLC analysis. The note with it: 0.5 h.
Series [18] concerns the target T1, Cocaine esterase. Briefly: Activity of human recombinant CES2 expressed in baculovirus-infected High Five insect cells assessed as 50 uM CES1 inhibitor clopidogrel-mediated inhibition of enzyme-mediated 2-cyclohexyl-2-phenylglycolic acid formation at 10 uM for 30 mins by HPLC analysis. The note with it: 0.5 h.
Substrate in series [19]: CCN(CC)CC#CCOC(=O)C(O)(c1ccccc1)C1CCCCC1
The experiment in a line: Activity of human CES2. It counts as ADME.

Substrate in series [20]: CCN(CC)CC#CCOC(=O)C(O)(c1ccccc1)C1CCCCC1
The experiment in a line: Activity of human recombinant CES2 expressed in baculovirus-infected High Five insect cells assessed as enzyme-mediated 2-cyclohexyl-2-phenylglycolic acid formation by Michaelis-Menten equation. In kind it is ADME.

Take `O=C(O)C(O)(c1ccccc1)C1CCCCC1` (stereo unspecified): the Drug metabolism result in series [1] is listed as “metabolite_detected”.
As for `CCN(CC)CC#CCOC(=O)C(O)(c1ccccc1)C1CCCCC1.Cl` (stereo unspecified) [OXYBUTYNIN CHLORIDE], the “inhibition (INH)” value in [2] is under 14%; in series [3], 58%; in series [17], under 11%; in [18], 53%. Moreover, the Km in [4] worked out at 22 µM; in [5], 13 µM; in series [6], 22 µM; in [7], 13 µM; in [8], 17 µM. Also, the Vmax in series [9] was 130 pmol/min; in series [10], 110 pmol/min; in [11], 310 pmol/min; in series [12], 32 pmol/min. Also, the CLint in [13] was found to be 5.9 µL/min/mg; in [14], 8.2 µL/min/mg. Also, the clearance is 18 µL/min/mg in series [15] and 0.51 µL/min/mg in series [16].

B1: Cocaine esterase (Homo sapiens) (protein)
chain: MRLHRLRARLSAVACGLLLLLVRGQGQDSASPIRTTHTGQVLGSLVHVKGANAGVQTFLGIPFAKPPLGPLRFAPPEPPESWSGVRDGTTHPAMCLQDLTAVESEFLSQFNMTFPSDSMSEDCLYLSIYTPAHSHEGSNLPVMVWIHGGALVFGMASLYDGSMLAALENVVVVIIQYRLGVLGFFSTGDKHATGNWGYLDQVAALRWVQQNIAHFGGNPDRVTIFGESAGGTSVSSLVVSPISQGLFHGAIMESGVALLPGLIASSADVISTVVANLSACDQVDSEALVGCLRGKSKEEILAINKPFKMIPGVVDGVFLPRHPQELLASADFQPVPSIVGVNNNEFGWLIPKVMRIYDTQKEMDREASQAALQKMLTLLMLPPTFGDLLREEYIGDNGDPQTLQAQFQEMMADSMFVIPALQVAHFQCSRAPVYFYEFQHQPSWLKNIRPPHMKADHGDELPFVFRSFFGGNYIKFTEEEEQLSRKMMKYWANFARNGNPNGEGLPHWPLFDQEEQYLQLNLQPAVGRALKAHRLQFWKKALPQKIQELEEPEERHTEL
Regarding B1, in series [19], the Michaelis constant (Km) stood at 1100 µM and the Vmax worked out at 0.36 µmol/min/mg. In addition, the Km in series [20] stood at 62 µM.
